Active and inactive are the calls of the source. No cut-off for these calls is given here.
Legend:
[1] = target: T1, Nuclear factor erythroid 2-related factor 2 (Homo sapiens) (UniProt Q16236); assay: Activation of Nrf2/ARE-mediated transcription in human SK-N-SH cells after 6 hrs by luciferase reporter gene assay; format: cell-based
T1 sequence (whole entry): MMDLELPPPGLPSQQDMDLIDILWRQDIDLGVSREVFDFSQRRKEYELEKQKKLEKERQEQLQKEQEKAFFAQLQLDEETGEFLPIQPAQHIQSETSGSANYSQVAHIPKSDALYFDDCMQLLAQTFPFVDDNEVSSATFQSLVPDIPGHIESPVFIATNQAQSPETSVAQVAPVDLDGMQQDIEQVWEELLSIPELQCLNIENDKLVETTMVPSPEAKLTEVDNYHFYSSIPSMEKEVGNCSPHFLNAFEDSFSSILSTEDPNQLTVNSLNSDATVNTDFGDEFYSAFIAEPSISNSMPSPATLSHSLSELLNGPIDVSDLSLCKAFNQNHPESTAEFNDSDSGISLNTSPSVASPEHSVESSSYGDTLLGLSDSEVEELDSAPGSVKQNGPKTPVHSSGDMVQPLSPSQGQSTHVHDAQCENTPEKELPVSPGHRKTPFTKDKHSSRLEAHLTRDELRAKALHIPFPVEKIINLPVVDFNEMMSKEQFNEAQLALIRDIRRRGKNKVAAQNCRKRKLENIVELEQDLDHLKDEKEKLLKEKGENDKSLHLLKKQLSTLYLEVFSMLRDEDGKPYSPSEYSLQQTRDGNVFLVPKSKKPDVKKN
How it was run: (§1)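 SK-N-SH cells were transiently transfected with pGL3-ARE-Luc. After 24 h they were exposed to increasing concentrations of compound for 6 h. Cells were washed in PBS and lysed in Tris-phosphate pH 7.8 buffer with MgCl₂, DTT, Triton X-100 and glycerol, then luciferase activity was read in the supernatant. Output is fold induction over untreated cells; three independent experiments, mean SD, Student's t test.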

Homo sapiens = species on record: Homo sapiens; assay: (§2) Inhibition of NF-kappaB in human 5.1 cells assessed as inhibition of TNFalpha-induced HIV-1-LTR activation after 6 hrs by luciferase reporter gene assay; format: cell-based
How it was run: (§3)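 Jurkat-derived 5.1 clone, stably carrying HIV-LTR-driven luciferase and maintained under G418. Cells were preincubated with compound at the indicated doses, then stimulated with TNFα for 6 h (methods give 20 ng/mL, legend 2 ng/mL). Luciferase was read from lysate. Output is % inhibition versus TNFα alone; IC50 from curve fitting.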

SK-N-SH = assay: Cytotoxicity against human SK-N-SH cells after 6 hrs; format: cell-based
HeLa = assay: Cytotoxicity against human HeLa cells after 12 hrs; format: cell-based
Jurkat [2] = assay: Cytotoxicity against human Jurkat cells after 6 hrs; format: cell-based
[3] = test system: Human immunodeficiency virus 1; assay: Antiviral activity against VSV-G protein pseudotyped human immunodeficiency virus 1 infected in human Jurkat cells assessed as inhibition of HIV-1 replication incubated 30 mins prior to infection measured after 12 hrs by luciferase reporter gene assay relative to curcumin; format: functional
[4] = target: T1, Nuclear factor erythroid 2-related factor 2 (Homo sapiens); assay: Activation of Nrf2/ARE-mediated transcription in human SK-N-SH cells at high concentration after 6 hrs by luciferase reporter gene assay; format: cell-based; how it was run: as §1
[5] = target: T1, Nuclear factor erythroid 2-related factor 2 (Homo sapiens); assay: Activation of Nrf2/ARE-mediated transcription in human SK-N-SH cells at low concentration after 6 hrs by luciferase reporter gene assay; format: cell-based; how it was run: as §1
[6] = test system: Human immunodeficiency virus 1; assay: Antiviral activity against VSV-G protein pseudotyped human immunodeficiency virus 1 infected in human Jurkat cells assessed as inhibition of HIV-1 replication incubated 30 mins prior to infection measured after 12 hrs by luciferase reporter gene assay; format: functional, organism-based
How it was run: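 Jurkat cells at 10⁶/mL were pretreated with compounds at increasing doses for 30 min. They were then infected with VSV-G-pseudotyped pNL4-3.Luc.R⁻E⁻ (200 ng p24). Firefly luciferase was read in lysates (Tris-phosphate pH 7.8, Triton X-100) 12 h after infection. Values are % activation versus untreated infected cells (100%), given as mean ± SD of independent experiments; IC₅₀ by curve fitting.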

[7] = Inhibition of Tat-induced HIV-1-Long terminal repeat transactivation in human Hela Tat-Luc cells after 12 hrs by luciferase reporter gene assay; format: cell-based; conditions: Human immunodeficiency virus 1, HeLa
How it was run: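 HeLa cells stably transfected with pLTR-Luc and pcDNA3-Tat were exposed to compound at the indicated doses, or to DRB (50 μM) as reference, for 12 h. Luciferase activity was then measured. Output is % activation relative to untreated cells; four independent experiments, mean SD, Student's t test; IC50 from curve fitting.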

[8] = target: Mitogen-activated protein kinase; ERK1/ERK2 (Homo sapiens) (UniProt P27361+P28482); assay: Inhibition of PMA-induced ERK 1/2 phosphorylation in human Jurkat cells after 30 mins by Western blotting analysis; format: cell-based
Mitogen-activated protein kinase; ERK1/ERK2 (Homo sapiens), sequence (P27361 whole entry, looked up): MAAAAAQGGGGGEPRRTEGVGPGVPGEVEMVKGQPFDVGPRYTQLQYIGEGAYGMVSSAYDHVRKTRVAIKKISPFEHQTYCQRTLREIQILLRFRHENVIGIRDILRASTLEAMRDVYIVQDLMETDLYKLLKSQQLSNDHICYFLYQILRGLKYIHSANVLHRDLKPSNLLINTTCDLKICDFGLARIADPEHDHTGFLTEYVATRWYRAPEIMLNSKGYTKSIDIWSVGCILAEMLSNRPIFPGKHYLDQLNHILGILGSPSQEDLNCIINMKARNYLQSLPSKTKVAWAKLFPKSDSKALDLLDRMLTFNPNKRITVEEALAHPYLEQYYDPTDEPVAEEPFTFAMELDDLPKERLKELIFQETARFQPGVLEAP
Mitogen-activated protein kinase; ERK1/ERK2 (Homo sapiens), sequence (P28482 whole entry, looked up): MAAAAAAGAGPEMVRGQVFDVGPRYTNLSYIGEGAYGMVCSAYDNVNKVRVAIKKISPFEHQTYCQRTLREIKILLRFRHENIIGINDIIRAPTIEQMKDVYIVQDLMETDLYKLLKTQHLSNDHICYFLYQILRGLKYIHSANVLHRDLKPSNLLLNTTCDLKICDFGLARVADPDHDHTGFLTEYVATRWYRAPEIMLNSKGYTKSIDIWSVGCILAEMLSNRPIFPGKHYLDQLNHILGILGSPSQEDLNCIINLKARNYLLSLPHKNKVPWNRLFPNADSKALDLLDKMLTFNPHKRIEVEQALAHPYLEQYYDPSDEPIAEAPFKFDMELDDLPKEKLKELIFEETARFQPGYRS
How it was run: (§4)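 Jurkat cells (10⁶/mL) were preincubated 30 min with compound, then given PMA (50 ng/mL) for 15 min. Protein was extracted in NP-40 lysis buffer with protease and phosphatase inhibitors. 30 μg per lane was run on 10% SDS-PAGE and transferred to nitrocellulose. Blots were probed for phospho- and total ERK1/2, JNK, p65 and IκBα (incl. phospho-Ser32/36), with tubulin as loading control.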

[9] = target: Transcription factor p65 (Homo sapiens) (UniProt Q04206); assay: Inhibition of PMA-induced NF-kappaB p65 phosphorylation in human Jurkat cells after 30 mins by Western blotting analysis; format: cell-based; how it was run: as §4
Transcription factor p65 (Homo sapiens), sequence (Q04206 whole entry): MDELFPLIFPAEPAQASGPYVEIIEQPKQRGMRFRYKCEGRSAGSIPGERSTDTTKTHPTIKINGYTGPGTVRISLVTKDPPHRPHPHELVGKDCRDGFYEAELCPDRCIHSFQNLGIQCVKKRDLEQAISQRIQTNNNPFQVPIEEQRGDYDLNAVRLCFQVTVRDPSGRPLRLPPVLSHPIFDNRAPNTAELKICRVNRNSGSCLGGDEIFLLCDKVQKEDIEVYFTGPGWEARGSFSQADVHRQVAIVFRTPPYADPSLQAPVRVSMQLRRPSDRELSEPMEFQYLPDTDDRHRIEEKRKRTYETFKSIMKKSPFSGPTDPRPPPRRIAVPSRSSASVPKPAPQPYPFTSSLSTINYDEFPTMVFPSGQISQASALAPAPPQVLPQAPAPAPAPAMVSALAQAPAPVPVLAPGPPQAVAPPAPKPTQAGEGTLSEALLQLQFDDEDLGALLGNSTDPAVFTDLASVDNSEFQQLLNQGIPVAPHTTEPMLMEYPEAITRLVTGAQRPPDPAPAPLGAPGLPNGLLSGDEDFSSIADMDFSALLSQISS

[10] = target: Mitogen-activated protein kinase 8 (Homo sapiens) (UniProt P45983); assay: Inhibition of PMA-induced JNK1 phosphorylation in human Jurkat cells after 30 mins by Western blotting analysis; format: cell-based; how it was run: as §4
Mitogen-activated protein kinase 8 (Homo sapiens), sequence (P45983 whole entry): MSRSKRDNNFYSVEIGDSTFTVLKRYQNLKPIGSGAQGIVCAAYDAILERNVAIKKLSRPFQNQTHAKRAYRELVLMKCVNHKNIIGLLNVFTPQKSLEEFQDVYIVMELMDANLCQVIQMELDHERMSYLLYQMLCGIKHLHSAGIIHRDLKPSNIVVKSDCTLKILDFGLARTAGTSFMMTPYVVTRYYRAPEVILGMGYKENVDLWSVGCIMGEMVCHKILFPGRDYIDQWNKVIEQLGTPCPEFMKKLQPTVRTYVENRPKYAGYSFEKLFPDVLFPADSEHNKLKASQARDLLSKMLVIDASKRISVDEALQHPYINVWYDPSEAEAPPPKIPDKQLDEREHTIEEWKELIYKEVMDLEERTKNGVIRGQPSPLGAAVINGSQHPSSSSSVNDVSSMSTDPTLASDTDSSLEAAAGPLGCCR

Jurkat [11] = assay: Inhibition of PMA-induced NF-kappaB activation in human Jurkat cells assessed as inhibition of IkappaBalpha degradation after 30 mins by Western blotting analysis; format: cell-based; how it was run: as §4
Jurkat [12] = assay: Inhibition of PMA-induced NF-kappaB activation in human Jurkat cells assessed as inhibition of IkappaBalpha phosphorylation after 30 mins by Western blotting analysis; format: cell-based; how it was run: as §4
[13] = as §2; format: cell-based; how it was run: as §3
[14] = target: Mitogen-activated protein kinase 9 (Homo sapiens) (UniProt P45984); assay: Inhibition of PMA-induced JNK2 phosphorylation in human Jurkat cells after 30 mins by Western blotting analysis
Mitogen-activated protein kinase 9 (Homo sapiens), sequence (P45984 whole entry, looked up): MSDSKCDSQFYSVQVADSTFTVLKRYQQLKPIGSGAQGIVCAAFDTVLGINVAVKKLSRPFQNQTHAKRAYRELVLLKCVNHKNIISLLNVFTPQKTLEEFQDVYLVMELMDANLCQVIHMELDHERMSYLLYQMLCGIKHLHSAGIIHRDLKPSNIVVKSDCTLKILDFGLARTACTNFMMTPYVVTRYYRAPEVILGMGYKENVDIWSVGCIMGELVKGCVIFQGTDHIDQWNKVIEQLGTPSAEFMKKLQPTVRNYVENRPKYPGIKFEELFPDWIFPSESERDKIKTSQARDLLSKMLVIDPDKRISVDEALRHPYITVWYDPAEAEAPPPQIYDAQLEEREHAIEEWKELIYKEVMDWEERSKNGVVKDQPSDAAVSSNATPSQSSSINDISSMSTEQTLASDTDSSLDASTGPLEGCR

In the case of `COc1cc(/C=C/C(=O)/C=C/c2cc(CC=C(C)C)c(O)c(OC)c2)cc(CC=C(C)C)c1O`, the Activity [1] is reported as “inactive” and the inhibition (Homo sapiens) is reported as “Active”.
In the case of `COc1cc(/C=C/C(=O)/C=C/c2ccc(O)c(OC)c2)ccc1O`, the Activity (SK-N-SH) is reported as “Non-toxic”, the Activity (HeLa) is reported as “Non-toxic” and the Activity (Jurkat [2]) is reported as “Non-toxic”. The Ratio [3] was 4, the Activity [4] was “inactive” and the Activity [5] was “Active”. For the same compound, the Activity [6] was “Active”, the IC50 [7] was 4.7 µM and the inhibition [8] was “inactive”. The inhibition [9] was “Dose-dependent effect”, the inhibition [10] was “Dose-dependent effect” and the inhibition (Jurkat [11]) was “Dose-dependent effect”. For the same compound, the inhibition (Jurkat [12]) was “Dose-dependent effect”, the IC50 [13] was 4.92 µM and the inhibition [14] was “Dose-dependent effect”.
In the case of `COc1cc(CCC(=O)CC(=O)CCc2ccc(O)c(OC)c2)ccc1O`, the Activity [1] is reported as “inactive” and the inhibition (Homo sapiens) is reported as “Active”.
For `COc1cc(/C=C/C(=O)CC(=O)/C=C/c2cc(CC=C(C)C)c(O)c(OC)c2)cc(CC=C(C)C)c1O`, the Activity [1] was “inactive” and the inhibition (Homo sapiens) was “inactive”.
In the case of `COc1cc(/C=C/C(=O)CC(=O)/C=C/c2ccc(O)c(OC)c2)ccc1O` [CURCUMIN], the Activity [1] is reported as “Active”, the Activity [6] is reported as “Active” and the IC50 [13] is reported as 16.4 µM.
For `COc1cc(CCC(=O)CC(=O)CCc2cc(CCC(C)C)c(O)c(OC)c2)cc(CCC(C)C)c1O`, the inhibition (Homo sapiens) was “Active”.

Reference: ChEMBL document CHEMBL2390883, “Dissecting the pharmacophore of curcumin. Which structural element is critical for which action?” (J Nat Prod, 2013)
